Screening results: PubChem BioAssay, several laboratories
In the library only some 2.1% were active in any assay of this set; here they are far more common.
KLK7 zymogen act – activates the human kallikrein-7 zymogen. P49862. purified proKLK7, EDANS-DABCYL substrate fluorescence; 100% is mature enzyme control, 0% vehicle. activation, % at 7 µM. actives 0.9% (n = 370,000);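 active means activation above the mean of all tested compounds plus 3 SD, computed per campaign excluding outliers beyond control limits, cut at about 13% in these data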
Runt-SMMHC FRET – Runt domain-CBFb-SMMHC interaction inhibition | actives 0.74% (n = 220,000) | AID 1434 | Q01196+Q13951 | Cerulean-Runt/Venus-CBFb-SMMHC FRET ratio 530/480, 1 h | inhibition, % at 20 µM;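 active means mean inhibition across duplicate retests at 20 µM reaching about 50%, limit read from the data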;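 further: inhibitors lower the FRET ratio by blocking Runt binding to CBFb-SMMHC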
Target sequence (Q01196 whole entry, looked up, the tested form may be a part): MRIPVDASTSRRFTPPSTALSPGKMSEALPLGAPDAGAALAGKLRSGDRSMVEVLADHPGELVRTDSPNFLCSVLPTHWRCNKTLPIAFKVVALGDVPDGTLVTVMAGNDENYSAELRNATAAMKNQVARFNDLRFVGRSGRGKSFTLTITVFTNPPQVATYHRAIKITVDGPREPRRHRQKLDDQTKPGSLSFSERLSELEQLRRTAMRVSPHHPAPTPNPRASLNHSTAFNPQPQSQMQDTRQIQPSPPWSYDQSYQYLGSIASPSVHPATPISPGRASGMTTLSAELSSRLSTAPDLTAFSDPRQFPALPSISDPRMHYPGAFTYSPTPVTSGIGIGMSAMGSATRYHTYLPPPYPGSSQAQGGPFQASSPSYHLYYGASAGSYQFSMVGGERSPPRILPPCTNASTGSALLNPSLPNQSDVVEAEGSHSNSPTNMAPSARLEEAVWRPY
Target sequence (Q13951 whole entry, looked up, the tested form may be a part): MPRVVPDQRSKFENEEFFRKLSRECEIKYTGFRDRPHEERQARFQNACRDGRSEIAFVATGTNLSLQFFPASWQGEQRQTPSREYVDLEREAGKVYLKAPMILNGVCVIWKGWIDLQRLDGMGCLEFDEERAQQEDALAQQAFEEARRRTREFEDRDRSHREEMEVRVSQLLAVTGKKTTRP
MEX-5 binding – C. elegans MEX-5 TCR-2 RNA binding activity | Q9XUB2 | MEX-5/FITC-TCR2 RNA binding, fluorescence polarization; active compounds read low | activity score (negative = inhibition of binding), % at 10 µM | actives 0.38% (n = 300,000) | AID 1832;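 active means inhibition past about -25% in most replicates, and total fluorescence under double the plate's negative control median, limit read from the data; inconclusive means replicates evenly split on the limit, or fluorescence at least double controls; inactive means too little inhibition in most replicates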
RanGTP-Impb inh – inhibitors of RanGTP-importin-beta interaction, primary screen, biochemical, FRET, CFP-Ran, YFP-importin-beta, homogeneous. AID 2216. actives 1.1% (n = 300,000). inhibition, % (concentration not given with the values). cell-free CFP-Ran/YFP-importin-beta FRET ratio;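 active means more than half of the replicate wells show a fall in the fluorescence ratio signal beyond about 16%, limit read from the data, passing the limit was not always enough; inconclusive means exactly half of the replicate wells pass the set limit; inactive means fewer than half of replicates pass the limit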
Runt-CBFb FRET – inhibitors of human RUNX1 Runt domain binding to CBFb | Q01196+Q13951 | Cerulean-Runt/Venus-CBFb FRET ratio 530/480, 1 h | inhibition, % at 20 µM | actives 0.46% (n = 220,000) | AID 1496;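 active means inhibition over about 50% at 20 µM in the single-dose screen, limit read from the data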
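System: Cerulean-labeled Runt domain protein | Quantity: 100 nM of each labeled protein | Schedule: 1 h compound exposure, room temperature | Detection: Fluorescence energy transfer, 422 nm excitation, 530/480 nm emission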
YIC counter – counter-screen for RanGTP-importin-beta inhibitors: YIC FRET probe. IC50, µM. Purified YIC probe, intramolecular FRET ratio YFP/CFP. AID 435026. shares compounds with RanGTP-Impb inh. actives 40% (n = 1,000);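 active means fitted half-maximal inhibitory concentration no more than tenfold above the top dose tested; inconclusive means flat fit with 30 to 70% activity, or poor fit; inactive means half-maximal concentration beyond tenfold above the top dose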
Numbers stand for hits.

How did CCOC(=O)c1c(C)[nH]c(C(=O)OC/C(O)=C(\C#N)c2nc3ccccc3[nH]2)c1C do in these assays?
Runt-SMMHC FRET: inactive; Runt-CBFb FRET: inactive

Results for CCCS(=O)(=O)NC(=O)C1(C)CCCN(C(=O)c2cccc(OC(F)(F)F)c2)C1 (centres undefined) ?
KLK7 zymogen act: inactive

Results for CC(C)OCCCNC(=O)CCSc1ccc(Cl)cc1 ?
KLK7 zymogen act: inactive; Runt-SMMHC FRET: inactive; MEX-5 binding: inactive; RanGTP-Impb inh: 26.5; Runt-CBFb FRET: inactive; YIC counter: inactive

What do the screens show for `COc1ccc(CNC(=O)COC(=O)c2nc3nc(C)cc(C)n3n2)cc1`?
KLK7 zymogen act: inactive

How did CCC(C)c1ccc(OCC(=O)O)cc1 (centres undefined) do in these assays?
KLK7 zymogen act: inactive; Runt-SMMHC FRET: inactive; MEX-5 binding: inactive; RanGTP-Impb inh: 24.4; Runt-CBFb FRET: inactive; YIC counter: inactive

How did O=C(NNc1c2ccccc2nc2ccccc12)C(O)c1ccccc1 (centres undefined) do in these assays?
KLK7 zymogen act: inactive; Runt-SMMHC FRET: inactive; MEX-5 binding: inactive; RanGTP-Impb inh: 33.7; Runt-CBFb FRET: inactive; YIC counter: inactive

Results for CCn1nc(NC(=O)c2ccncc2)c2cc3cc(C)ccc3nc21 ?
KLK7 zymogen act: inactive; Runt-SMMHC FRET: inactive; MEX-5 binding: inactive; RanGTP-Impb inh: inactive; Runt-CBFb FRET: inactive

What do the screens show for `COC(=O)[C@]12CCCCC=C1N(Cc1ccccc1)C(=O)[C@H](CC(=O)NCCCCc1ccccc1)C2`?
KLK7 zymogen act: inactive

How did CC1(C(=O)NS(=O)(=O)c2ccccc2)CCN1C(=O)Cc1ccc(Cl)cc1Cl (centres undefined) do in these assays?
KLK7 zymogen act: inactive

How did O=S1(=O)N[C@H](Cc2ccccc2)COc2cc(N3CCN(Cc4ccccc4F)CC3)ccc21 do in these assays?
KLK7 zymogen act: inactive

How did CCOC(=O)C1=C(C)NC2=C(C(=O)C(C(=O)OCC)C(c3cccc(OC)c3)C2)C1c1ccccn1 (centres undefined) do in these assays?
KLK7 zymogen act: inactive; Runt-SMMHC FRET: 88.8; MEX-5 binding: inactive; RanGTP-Impb inh: 26.3; Runt-CBFb FRET: inactive; YIC counter: 21.4

What do the screens show for `C=CCc1c(C)c(C#N)c2nc3ccccc3n2c1N1CCCCC1`?
KLK7 zymogen act: inactive; Runt-SMMHC FRET: inactive; MEX-5 binding: inactive; RanGTP-Impb inh: inactive; Runt-CBFb FRET: inactive

What do the screens show for `O=C(NCCc1ccc(C(F)(F)F)cc1)C1CC(=O)N(Cc2ccccc2)C1` (centres undefined)?
KLK7 zymogen act: inactive

How did COc1cc2c(cc1OC)CN(Cc1ccccc1)CC2 do in these assays?
KLK7 zymogen act: inactive; MEX-5 binding: inactive; RanGTP-Impb inh: 18.4; YIC counter: inactive

Results for CC(C)C(NC(=O)c1ccc(F)cc1)C(=O)Nc1cccnc1 (centres undefined) ?
KLK7 zymogen act: inactive; Runt-SMMHC FRET: inactive; MEX-5 binding: inactive; RanGTP-Impb inh: inactive; Runt-CBFb FRET: inactive

Results for COC(=O)[C@]12C[C@H](CC(=O)NCC34CC5CC(CC(C5)C3)C4)C(=O)N(Cc3ccco3)C1=C[C@H](C(C)(C)C)O[C@@H]2C ?
KLK7 zymogen act: inactive

Results for O=S(=O)(Nc1nc2ccccc2nc1-[n+]1cccc(N=C([O-])c2ccccc2Cl)c1)c1ccccc1 ?
Runt-SMMHC FRET: 75; MEX-5 binding: inactive; RanGTP-Impb inh: 24; Runt-CBFb FRET: inactive; YIC counter: 6.7

How did Cc1ccccc1-n1c(=O)cc(N2CC(C)OC(C)C2)[nH]c1=O (centres undefined) do in these assays?
KLK7 zymogen act: inactive; Runt-SMMHC FRET: inactive; MEX-5 binding: inactive; RanGTP-Impb inh: 63; Runt-CBFb FRET: inactive; YIC counter: inactive

How did COc1ccc2cc(CCN3C(=O)c4ccccc4C3=O)c(=O)[nH]c2c1 do in these assays?
KLK7 zymogen act: inactive; Runt-SMMHC FRET: inactive; MEX-5 binding: inactive; RanGTP-Impb inh: 20.4; Runt-CBFb FRET: inactive; YIC counter: inactive

How did CCCCn1c(N)c(N(CCOC)C(=O)CN2c3ccccc3CC2C)c(=O)[nH]c1=O (centres undefined) do in these assays?
KLK7 zymogen act: inactive; Runt-SMMHC FRET: inactive; MEX-5 binding: inactive; RanGTP-Impb inh: 38.1; Runt-CBFb FRET: inactive; YIC counter: inactive

Results for CC(OC(=O)/C(C#N)=C/c1ccc(N(C)C)cc1)C(=O)NCc1ccco1 (centres undefined) ?
KLK7 zymogen act: inactive; MEX-5 binding: inactive; RanGTP-Impb inh: inactive

How did Cc1ccc2cc(CN(CC3CCCO3)C(=S)Nc3ccccc3)c(=O)[nH]c2c1C (centres undefined) do in these assays?
KLK7 zymogen act: inactive; Runt-SMMHC FRET: inactive; MEX-5 binding: inactive; RanGTP-Impb inh: 17.8; Runt-CBFb FRET: inactive; YIC counter: inactive

What do the screens show for `Cc1ccccc1NC(=O)c1cc(S(=O)(=O)N2CCCCC2)ccc1N1CCOCC1`?
KLK7 zymogen act: inactive

What do the screens show for `O=S1(=O)CC(N2CCCC2)CN1Cc1cn(Cc2ccccc2)nn1` (centres undefined)?
KLK7 zymogen act: inactive

Results for O=C(Cc1c2ccccc2nc2ccccc12)c1ccccc1 ?
KLK7 zymogen act: inactive; Runt-SMMHC FRET: 115.1; MEX-5 binding: inactive; RanGTP-Impb inh: 22.0; Runt-CBFb FRET: 126.4; YIC counter: inactive

What do the screens show for `CSCC(C)N1CCC(N2CCC(C(=O)NCc3ccccn3)CC2)CC1` (centres undefined)?
KLK7 zymogen act: inactive; MEX-5 binding: inconclusive; RanGTP-Impb inh: 19; YIC counter: inactive

Results for COc1cc2c(cc1NC(=S)Nc1cccc3ccccc13)oc1ccccc12 ?
KLK7 zymogen act: inactive; Runt-SMMHC FRET: inactive; MEX-5 binding: inactive; RanGTP-Impb inh: 17.6; Runt-CBFb FRET: inactive; YIC counter: inactive

What do the screens show for `Cc1ccc(Nc2nc(N)[nH]c(=O)c2N=O)cc1`?
KLK7 zymogen act: inactive; Runt-SMMHC FRET: inactive; MEX-5 binding: inactive; RanGTP-Impb inh: 28.9; Runt-CBFb FRET: inactive; YIC counter: 18.9

How did CC1CCN(c2nc3ccccc3nc2C(C#N)C(=O)OC2CCCCC2)CC1 (centres undefined) do in these assays?
Runt-SMMHC FRET: inactive; MEX-5 binding: inactive; RanGTP-Impb inh: 19.7; Runt-CBFb FRET: inactive; YIC counter: 14.5

How did Cn1c(=O)c2cc(NC(=O)CCc3cccnc3)ccc2n1Cc1cccc(C(F)(F)F)c1 do in these assays?
KLK7 zymogen act: inactive

Results for O=C(c1ccc(Br)cc1)c1coc2ccc(O)cc12 ?
KLK7 zymogen act: inactive; MEX-5 binding: inactive; RanGTP-Impb inh: inactive

How did O=C(NCc1ccco1)c1ccc2ccccc2n1 do in these assays?
KLK7 zymogen act: inactive; Runt-SMMHC FRET: inactive; MEX-5 binding: inactive; RanGTP-Impb inh: inactive; Runt-CBFb FRET: inactive
